This is an account of results in ChEMBL document CHEMBL3259614, “Design, synthesis, and structure-activity relationship studies of novel fused heterocycles-linked triazoles with good activity and water solubility” (J Med Chem, 2014).

A word on the MIC: it is the lowest concentration found to suppress growth. The low end stands for inhibition by little substance, the high end for a need for much substance.

Converted amounts (≈) assume the structure as drawn.

One experiment deals with Candida parapsilosis. Briefly: Antimicrobial activity against Candida parapsilosis 22019 after 24 hrs by serial dilution method. The experiment is classed as functional. Conditions: Lodderomyces parapsilosis, 22019, 24 h. Summed up:
(§1)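 Broth serial dilution MIC in 96-well plates following NCCLS/CLSI methods. Compounds were dissolved in DMSO and serially diluted in growth medium, with incubation at 35 °C. […] C. parapsilosis 22019 served as the quality-control strain in each assay.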
Regarding `C[C@@H](N1CCc2nc(-c3ccc(Cl)cc3)sc2C1)[C@](O)(Cn1cncn1)c1ccc(F)cc1F`, the MIC came out at 2 µg/mL (≈ 3.98 µM).
The same measure, in the same setting: the value for `C[C@@H](N1CCc2nc(-c3ccc(C(F)(F)F)cc3)sc2C1)[C@](O)(Cn1cncn1)c1ccc(F)cc1F` was 2 µg/mL (≈ 3.73 µM); that for `COc1ccc(-c2nc3c(s2)CN([C@H](C)[C@](O)(Cn2cncn2)c2ccc(F)cc2F)CC3)cc1` was 0.5 µg/mL (≈ 1 µM).
Still for that read-out and setting: the value for `Cc1ccc(-c2nc3c(s2)CN([C@H](C)[C@](O)(Cn2cncn2)c2ccc(F)cc2F)CC3)cc1` was 0.5 µg/mL (≈ 1.04 µM).
As to `C[C@@H](N1CCc2nc(-c3ccc(F)cc3)sc2C1)[C@](O)(Cn1cncn1)c1ccc(F)cc1F`, the MIC stood at 2 µg/mL (≈ 4.12 µM).
`C[C@@H](N1CCc2nc(-c3ccc(Br)cc3)sc2C1)[C@](O)(Cn1cncn1)c1ccc(F)cc1F` displayed a minimal inhibitory concentration (MIC) of 4 µg/mL (≈ 7.32 µM).
On the same count and under the same terms, under `CC(C)c1ccc(-c2nc3c(s2)CN([C@H](C)[C@](O)(Cn2cncn2)c2ccc(F)cc2F)CC3)cc1` stands 0.5 µg/mL (≈ 0.981 µM).
The same measure, in the same setting: the value for `C[C@@H](N1CCc2nc(-c3cccc(Cl)c3)sc2C1)[C@](O)(Cn1cncn1)c1ccc(F)cc1F` was 2 µg/mL (≈ 3.98 µM).

Another experiment relates to Aspergillus fumigatus. The experiment can be described thus: Antimicrobial activity against Aspergillus fumigatus 7544 after 48 hrs by serial dilution method. The experiment is classed as functional. Conditions: Aspergillus fumigatus, 7544, 48 h. An outline of the steps:
as §1
The compound `C[C@@H](N1CCc2nc(-c3ccc(Cl)cc3)sc2C1)[C@](O)(Cn1cncn1)c1ccc(F)cc1F` had a minimal inhibitory concentration (MIC) of 32 µg/mL (≈ 63.7 µM).
Still for that read-out and setting: the value for `C[C@@H](N1CCc2nc(-c3ccc(C(F)(F)F)cc3)sc2C1)[C@](O)(Cn1cncn1)c1ccc(F)cc1F` was 32 µg/mL (≈ 59.8 µM); that for `COc1ccc(-c2nc3c(s2)CN([C@H](C)[C@](O)(Cn2cncn2)c2ccc(F)cc2F)CC3)cc1` was 16 µg/mL (≈ 32.2 µM).
In turn, `Cc1ccc(-c2nc3c(s2)CN([C@H](C)[C@](O)(Cn2cncn2)c2ccc(F)cc2F)CC3)cc1` displayed a minimum inhibitory concentration (MIC) of 16 µg/mL (≈ 33.2 µM).
On the same count and under the same terms, the value for `C[C@@H](N1CCc2nc(-c3ccc(F)cc3)sc2C1)[C@](O)(Cn1cncn1)c1ccc(F)cc1F` was 16 µg/mL (≈ 33 µM); that for `C[C@@H](N1CCc2nc(-c3ccc(Br)cc3)sc2C1)[C@](O)(Cn1cncn1)c1ccc(F)cc1F` was 16 µg/mL (≈ 29.3 µM).
On the same count and under the same terms, under `CC(C)c1ccc(-c2nc3c(s2)CN([C@H](C)[C@](O)(Cn2cncn2)c2ccc(F)cc2F)CC3)cc1` stands 16 µg/mL (≈ 31.4 µM).
Still for that read-out and setting: the value for `C[C@@H](N1CCc2nc(-c3cccc(Cl)c3)sc2C1)[C@](O)(Cn1cncn1)c1ccc(F)cc1F` was 32 µg/mL (≈ 63.7 µM).

Another experiment concerns Cryptococcus neoformans. The experiment can be described thus: Antimicrobial activity against Cryptococcus neoformans 32609 after 72 hrs by serial dilution method. The conditions noted are these: Cryptococcus neoformans, 32609, 72 h. The experiment is classed as functional. An outline of the steps: as §1
Turning to `C[C@@H](N1CCc2nc(-c3ccc(Cl)cc3)sc2C1)[C@](O)(Cn1cncn1)c1ccc(F)cc1F`, the lowest concentration to inhibit growth (MIC) was 1 µg/mL (≈ 1.99 µM).
Still for that read-out and setting: the value for `C[C@@H](N1CCc2nc(-c3ccc(C(F)(F)F)cc3)sc2C1)[C@](O)(Cn1cncn1)c1ccc(F)cc1F` was 2 µg/mL (≈ 3.73 µM); that for `COc1ccc(-c2nc3c(s2)CN([C@H](C)[C@](O)(Cn2cncn2)c2ccc(F)cc2F)CC3)cc1` was 1 µg/mL (≈ 2.01 µM).
Compound `Cc1ccc(-c2nc3c(s2)CN([C@H](C)[C@](O)(Cn2cncn2)c2ccc(F)cc2F)CC3)cc1` gave a minimum inhibitory concentration (MIC) of 0.5 µg/mL (≈ 1.04 µM).
In the case of `C[C@@H](N1CCc2nc(-c3ccc(F)cc3)sc2C1)[C@](O)(Cn1cncn1)c1ccc(F)cc1F`, the minimal inhibitory concentration (MIC) is 1 µg/mL (≈ 2.06 µM).
On the same count and under the same terms, the value for `C[C@@H](N1CCc2nc(-c3ccc(Br)cc3)sc2C1)[C@](O)(Cn1cncn1)c1ccc(F)cc1F` was 1 µg/mL (≈ 1.83 µM).
Same read-out and setting: the value for `CC(C)c1ccc(-c2nc3c(s2)CN([C@H](C)[C@](O)(Cn2cncn2)c2ccc(F)cc2F)CC3)cc1` was 1 µg/mL (≈ 1.96 µM).
For the compound `C[C@@H](N1CCc2nc(-c3cccc(Cl)c3)sc2C1)[C@](O)(Cn1cncn1)c1ccc(F)cc1F`, the MIC was 2 µg/mL (≈ 3.98 µM).

The next experiment concerns Candida albicans. The experiment can be described thus: Antimicrobial activity against Candida albicans SC5314 after 24 hrs by serial dilution method. Type of experiment: functional. Conditions: SC5314, 24 h. An outline of the steps: as §1
Take `C[C@@H](N1CCc2nc(-c3ccc(Cl)cc3)sc2C1)[C@](O)(Cn1cncn1)c1ccc(F)cc1F`: 0.5 µg/mL (≈ 0.996 µM) was the least that counted as inhibitory (MIC).
The same measure, in the same setting: under `C[C@@H](N1CCc2nc(-c3ccc(C(F)(F)F)cc3)sc2C1)[C@](O)(Cn1cncn1)c1ccc(F)cc1F` stands 1 µg/mL (≈ 1.87 µM); under `COc1ccc(-c2nc3c(s2)CN([C@H](C)[C@](O)(Cn2cncn2)c2ccc(F)cc2F)CC3)cc1`, 1 µg/mL (≈ 2.01 µM).
On the same count and under the same terms, the value for `Cc1ccc(-c2nc3c(s2)CN([C@H](C)[C@](O)(Cn2cncn2)c2ccc(F)cc2F)CC3)cc1` was 0.5 µg/mL (≈ 1.04 µM); that for `C[C@@H](N1CCc2nc(-c3ccc(F)cc3)sc2C1)[C@](O)(Cn1cncn1)c1ccc(F)cc1F` was 1 µg/mL (≈ 2.06 µM).
Take `C[C@@H](N1CCc2nc(-c3ccc(Br)cc3)sc2C1)[C@](O)(Cn1cncn1)c1ccc(F)cc1F`: the MIC was 1 µg/mL (≈ 1.83 µM).
The same measure, in the same setting: the value for `CC(C)c1ccc(-c2nc3c(s2)CN([C@H](C)[C@](O)(Cn2cncn2)c2ccc(F)cc2F)CC3)cc1` was 0.5 µg/mL (≈ 0.981 µM).
The compound `C[C@@H](N1CCc2nc(-c3cccc(Cl)c3)sc2C1)[C@](O)(Cn1cncn1)c1ccc(F)cc1F` came in with an MIC of 4 µg/mL (≈ 7.97 µM).

The subject of a further experiment is Candida albicans. Briefly: Antimicrobial activity against Candida albicans Y0109 after 24 hrs by serial dilution method. Type of experiment: functional. Conditions: Y0109, 24 h. An outline of the steps: as §1
Compound `C[C@@H](N1CCc2nc(-c3ccc(Cl)cc3)sc2C1)[C@](O)(Cn1cncn1)c1ccc(F)cc1F` returned an MIC of 1 µg/mL (≈ 1.99 µM).
The compound `C[C@@H](N1CCc2nc(-c3ccc(C(F)(F)F)cc3)sc2C1)[C@](O)(Cn1cncn1)c1ccc(F)cc1F` displayed an MIC of 2 µg/mL (≈ 3.73 µM).
Compound `COc1ccc(-c2nc3c(s2)CN([C@H](C)[C@](O)(Cn2cncn2)c2ccc(F)cc2F)CC3)cc1` returned a minimal inhibitory concentration (MIC) of 1 µg/mL (≈ 2.01 µM).
The same measure, in the same setting: under `Cc1ccc(-c2nc3c(s2)CN([C@H](C)[C@](O)(Cn2cncn2)c2ccc(F)cc2F)CC3)cc1` stands 1 µg/mL (≈ 2.08 µM); under `C[C@@H](N1CCc2nc(-c3ccc(F)cc3)sc2C1)[C@](O)(Cn1cncn1)c1ccc(F)cc1F`, 1 µg/mL (≈ 2.06 µM); under `C[C@@H](N1CCc2nc(-c3ccc(Br)cc3)sc2C1)[C@](O)(Cn1cncn1)c1ccc(F)cc1F`, 1 µg/mL (≈ 1.83 µM).
Take `CC(C)c1ccc(-c2nc3c(s2)CN([C@H](C)[C@](O)(Cn2cncn2)c2ccc(F)cc2F)CC3)cc1`: the MIC was 1 µg/mL (≈ 1.96 µM).
Same read-out and setting: the value for `C[C@@H](N1CCc2nc(-c3cccc(Cl)c3)sc2C1)[C@](O)(Cn1cncn1)c1ccc(F)cc1F` was 4 µg/mL (≈ 7.97 µM).

The test system of the next experiment is Nakaseomyces glabratus. The experiment can be described thus: Antimicrobial activity against Candida glabrata 537 after 24 hrs by serial dilution method. The conditions noted are these: Nakaseomyces glabratus, 537, 24 h. The experiment is classed as functional. Summed up:
as §1
The compound `C[C@@H](N1CCc2nc(-c3ccc(Cl)cc3)sc2C1)[C@](O)(Cn1cncn1)c1ccc(F)cc1F` came in with an MIC of 1 µg/mL (≈ 1.99 µM).
Still for that read-out and setting: the value for `C[C@@H](N1CCc2nc(-c3ccc(C(F)(F)F)cc3)sc2C1)[C@](O)(Cn1cncn1)c1ccc(F)cc1F` was 1 µg/mL (≈ 1.87 µM); that for `COc1ccc(-c2nc3c(s2)CN([C@H](C)[C@](O)(Cn2cncn2)c2ccc(F)cc2F)CC3)cc1` was 1 µg/mL (≈ 2.01 µM); that for `Cc1ccc(-c2nc3c(s2)CN([C@H](C)[C@](O)(Cn2cncn2)c2ccc(F)cc2F)CC3)cc1` was 1 µg/mL (≈ 2.08 µM).
For `C[C@@H](N1CCc2nc(-c3ccc(F)cc3)sc2C1)[C@](O)(Cn1cncn1)c1ccc(F)cc1F`, the MIC was found to be 4 µg/mL (≈ 8.24 µM).
Same read-out and setting: the value for `C[C@@H](N1CCc2nc(-c3ccc(Br)cc3)sc2C1)[C@](O)(Cn1cncn1)c1ccc(F)cc1F` was 2 µg/mL (≈ 3.66 µM); that for `CC(C)c1ccc(-c2nc3c(s2)CN([C@H](C)[C@](O)(Cn2cncn2)c2ccc(F)cc2F)CC3)cc1` was 1 µg/mL (≈ 1.96 µM); that for `C[C@@H](N1CCc2nc(-c3cccc(Cl)c3)sc2C1)[C@](O)(Cn1cncn1)c1ccc(F)cc1F` was 4 µg/mL (≈ 7.97 µM).
